ChEMBL document CHEMBL5038663, “Probing the Requirements for Dual Angiotensin-Converting Enzyme C-Domain Selective/Neprilysin Inhibition” (J Med Chem, 2022)

Experiments:
[1] = species on record: Homo sapiens; test: Selectivity ratio of Ki for human ACE N-domain expressed in CHO cells to Ki for human ACE C-domain expressed in CHO cells; format: cell-based
Summary of the method: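 Ki for each ACE domain from IC50 by Cheng-Prusoff for competitive inhibition, Ki = IC50/(1 + [S]/Km). […] Ratio taken as N-domain Ki over C-domain Ki.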

[2] = biological target: T1, Angiotensin-converting enzyme (Homo sapiens, UniProt P12821); test: Inhibition of recombinant human ACE N-domain expressed in CHO cells using Cbz-Phe-His-Leu as substrate preincubated for 15 mins followed by substrate addition and measured after 10 mins by fluorescence spectrophotometric analysis
T1 sequence (P12821 whole entry): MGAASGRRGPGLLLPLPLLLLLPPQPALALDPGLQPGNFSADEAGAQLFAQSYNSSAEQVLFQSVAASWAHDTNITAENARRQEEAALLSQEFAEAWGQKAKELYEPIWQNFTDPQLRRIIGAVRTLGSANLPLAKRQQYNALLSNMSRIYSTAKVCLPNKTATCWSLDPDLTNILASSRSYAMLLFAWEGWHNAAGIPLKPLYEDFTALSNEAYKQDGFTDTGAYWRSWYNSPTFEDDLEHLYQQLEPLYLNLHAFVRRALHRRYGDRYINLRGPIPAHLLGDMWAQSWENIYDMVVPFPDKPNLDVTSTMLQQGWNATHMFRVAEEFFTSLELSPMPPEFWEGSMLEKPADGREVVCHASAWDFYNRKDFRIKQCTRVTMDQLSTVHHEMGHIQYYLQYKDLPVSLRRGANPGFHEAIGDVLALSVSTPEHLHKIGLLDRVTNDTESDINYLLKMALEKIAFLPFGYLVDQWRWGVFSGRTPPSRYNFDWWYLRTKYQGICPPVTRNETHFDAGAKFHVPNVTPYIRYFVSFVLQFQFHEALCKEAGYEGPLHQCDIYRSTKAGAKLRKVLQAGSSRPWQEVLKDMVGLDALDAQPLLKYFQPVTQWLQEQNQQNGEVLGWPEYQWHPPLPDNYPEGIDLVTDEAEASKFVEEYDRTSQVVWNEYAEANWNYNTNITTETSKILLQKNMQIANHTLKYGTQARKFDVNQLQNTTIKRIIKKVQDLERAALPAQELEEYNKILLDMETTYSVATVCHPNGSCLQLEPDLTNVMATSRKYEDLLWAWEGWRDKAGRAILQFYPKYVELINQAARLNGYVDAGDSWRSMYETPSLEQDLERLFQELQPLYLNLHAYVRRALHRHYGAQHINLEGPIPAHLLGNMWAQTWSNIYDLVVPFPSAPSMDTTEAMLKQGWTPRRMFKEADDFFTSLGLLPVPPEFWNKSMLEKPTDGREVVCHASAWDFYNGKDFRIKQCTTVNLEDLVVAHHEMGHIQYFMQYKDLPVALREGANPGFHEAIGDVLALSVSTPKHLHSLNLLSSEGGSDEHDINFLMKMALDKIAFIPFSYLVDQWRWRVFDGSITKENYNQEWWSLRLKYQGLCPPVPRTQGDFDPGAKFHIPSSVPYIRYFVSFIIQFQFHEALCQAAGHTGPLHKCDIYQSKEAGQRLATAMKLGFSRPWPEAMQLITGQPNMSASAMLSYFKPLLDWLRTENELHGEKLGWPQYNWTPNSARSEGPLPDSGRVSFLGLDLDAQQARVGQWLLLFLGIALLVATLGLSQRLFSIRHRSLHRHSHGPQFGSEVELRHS
Summary of the method: (§1)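 Fully glycosylated single-domain human ACE (C-domain D629, N-domain Δ36NJ) from CHO cells. Two-fold inhibitor dilution in 100 mM potassium phosphate pH 8.3, 300 mM NaCl, 10 μM ZnCl₂. Preincubation 15 min at 22 °C. 10 min at 37 °C, stopped with NaOH/o-phthalaldehyde, then HCl. Triplicates, n ≥ 2 independent experiments.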

[3] = biological target: Neprilysin (Homo sapiens, UniProt P08473); test: Inhibition of hGH-8His-NEP expressed in CHO cells preincubated for 15 mins followed by […] peptide substrate addition by fluorescence spectrophotometric analysis; format: cell-based
Neprilysin, sequence (P08473 whole entry, the tested form may be a part): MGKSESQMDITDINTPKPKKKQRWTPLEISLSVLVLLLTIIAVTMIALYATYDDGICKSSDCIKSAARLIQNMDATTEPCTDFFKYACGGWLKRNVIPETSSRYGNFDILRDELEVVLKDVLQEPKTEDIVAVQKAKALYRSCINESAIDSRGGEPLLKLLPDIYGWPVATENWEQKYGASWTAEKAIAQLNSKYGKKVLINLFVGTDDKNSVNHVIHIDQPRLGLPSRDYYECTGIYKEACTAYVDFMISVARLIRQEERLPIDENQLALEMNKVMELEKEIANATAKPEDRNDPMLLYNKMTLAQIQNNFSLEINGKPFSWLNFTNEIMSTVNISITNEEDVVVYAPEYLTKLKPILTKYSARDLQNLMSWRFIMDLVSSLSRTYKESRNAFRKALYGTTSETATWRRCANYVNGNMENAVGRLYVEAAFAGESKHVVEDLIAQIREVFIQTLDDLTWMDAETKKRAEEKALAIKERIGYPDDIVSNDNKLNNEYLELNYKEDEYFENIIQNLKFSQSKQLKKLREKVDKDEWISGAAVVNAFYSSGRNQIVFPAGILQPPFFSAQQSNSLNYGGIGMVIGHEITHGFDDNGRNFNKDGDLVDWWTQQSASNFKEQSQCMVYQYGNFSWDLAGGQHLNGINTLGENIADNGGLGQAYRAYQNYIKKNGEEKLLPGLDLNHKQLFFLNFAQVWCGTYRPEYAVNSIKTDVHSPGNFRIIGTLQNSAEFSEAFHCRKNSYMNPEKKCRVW
Summary of the method: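 Secreted glycosylated human NEP ectodomain (hGH-8His fusion) from CHO cells, purified by cobalt affinity. Two-fold inhibitor serial dilution in 50 mM Tris pH 8.3, 0.05% Brij-35, 300 mM NaCl, 10 μM ZnCl₂. Enzyme and inhibitor preincubated 15 min at 22 °C. […] Continuous fluorescence at ex 320/em 405 nm. Triplicates, n ≥ 2 independent experiments.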

[4] = biological target: T1, Angiotensin-converting enzyme; test: Inhibition of recombinant human ACE C-domain expressed in CHO cells using Cbz-Phe-His-Leu as substrate preincubated for 15 mins followed by substrate addition and measured after 10 mins by fluorescence spectrophotometric analysis; summary of the method: as §1

Row | Structure (SMILES) | Ratio Ki [1] | Ki [2] | Ki [3] | Ki [4]
1 | NCCCC[C@H](N[C@@H](CCc1ccccc1)C(=O)O)C(=O)N[C@@H](Cc1c[nH]c2ccccc12)C(=O)O | 189 | 1700 nM | > 150000 nM | 9 nM
2 | CCCC[C@H](N[C@@H](CCc1ccccc1)C(=O)O)C(=O)N[C@@H](Cc1ccc(O)cc1)C(=O)O | 3.5 | 120 nM | 600 nM | 35 nM
3 | Cc1ccc([C@H]2CC[C@@H](C(=O)O)N2C(=O)CN[C@@H](CCc2ccccc2)C(=O)O)cc1 | 8 | 3400 nM | > 50000 nM | 440 nM
4 | CCCC[C@H](N[C@@H](CCc1ccccc1)C(=O)O)C(=O)N[C@@H](Cc1c[nH]c2ccccc12)C(=O)O | 37 | 3790 nM | 19000 nM | 100 nM
